One block for each compound: values may come before it. Active and inactive are the calls of the source. The rule behind the calls is not given here.
Tests used:
[1] = target: T1, Inhibitor of nuclear factor kappa-B kinase subunit beta (Homo sapiens, UniProt O14920); test: Allosteric inhibition of IKKbeta (unknown origin) using 5FAM-GRHDSGLDSMK-NH2 as substrate pretreated for 10 mins followed measured after 2 hrs by TR-FRET assay
T1 sequence (O14920 whole entry): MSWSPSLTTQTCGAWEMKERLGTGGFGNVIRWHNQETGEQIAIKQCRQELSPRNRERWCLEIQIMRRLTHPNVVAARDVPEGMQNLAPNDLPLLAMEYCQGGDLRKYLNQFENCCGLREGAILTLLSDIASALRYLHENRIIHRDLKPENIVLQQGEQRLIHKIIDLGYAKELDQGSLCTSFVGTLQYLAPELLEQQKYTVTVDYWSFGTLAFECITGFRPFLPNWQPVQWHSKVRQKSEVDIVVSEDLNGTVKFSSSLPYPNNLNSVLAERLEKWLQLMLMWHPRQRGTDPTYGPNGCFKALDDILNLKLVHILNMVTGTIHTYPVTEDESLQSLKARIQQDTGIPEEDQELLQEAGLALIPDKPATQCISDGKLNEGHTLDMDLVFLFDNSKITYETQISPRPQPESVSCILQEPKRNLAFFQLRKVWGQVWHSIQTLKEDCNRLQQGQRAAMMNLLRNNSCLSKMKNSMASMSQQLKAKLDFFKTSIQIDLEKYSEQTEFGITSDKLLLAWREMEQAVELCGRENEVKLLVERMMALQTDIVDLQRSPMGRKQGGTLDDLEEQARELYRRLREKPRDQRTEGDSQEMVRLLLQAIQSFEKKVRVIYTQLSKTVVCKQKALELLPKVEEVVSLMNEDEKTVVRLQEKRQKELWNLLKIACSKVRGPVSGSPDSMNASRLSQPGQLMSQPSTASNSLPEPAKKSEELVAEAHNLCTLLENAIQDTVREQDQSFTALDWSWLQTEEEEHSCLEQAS
How it was run: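 Enzyme: 0.5 µg/mL IKK2, in 10 mM Tris-HCl pH 7.2, 10 mM MgCl2, 0.05% NaN3, 1 mM DTT, 0.01% Tween-20. Compound at 10 µM pre-incubated 10 min, then 1 µM 5-FAM IκBα peptide and 3 µM ATP added. Reaction 2 h at room temperature. IMAP binding reagent/terbium detection mix added 15 h before reading. TR-FRET read with 340 nm excitation, emission 495/520 nm. Percent inhibition or IC50 derived.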

[2] = test system: RAW264.7; test: Antiinflammatory activity against mouse RAW264.7 cells assessed as reduction in LPS-induced NO level at 40 uM incubated for 1 hr followed by LPS stimulation and measured after 24 hrs by Griess reagent based assay; type: functional, cell-based
How it was run: (§1)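 RAW 264.7 cells in 24-well plates received compounds (0.1, 1, 10 µM) or L-NIL 40 µM positive control, then LPS 1 µg/mL for 24 h. Nitrite in the medium measured by Griess reaction as an NO surrogate. Values referenced to levels before and after LPS stimulation.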

[3] = test system: RAW264.7; test: Cytotoxicity against mouse RAW264.7 cells assessed as reduction in cell viability incubated for 24 hrs in presence of LPS by MTT assay; type: cell-based; conditions: RAW264.7, 24 h
How it was run: (§2)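 MTT viability in RAW 264.7 cells seeded at 1×10^5 cells/mL and incubated overnight. Compounds added with or without LPS (1 µg/mL) for 24 h. MTT for 4 h at 37 °C, formazan dissolved in DMSO, absorbance read at 540 nm. IC80 is the concentration reducing viability to 80% with LPS.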

[4] = test system: RAW264.7; test: Antiinflammatory activity against mouse RAW264.7 cells assessed as reduction in LPS-induced TNF-alpha level incubated for 1 hr followed by LPS stimulation and measured after 24 hrs by ELISA; type: functional, cell-based
How it was run: (§3)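 RAW 264.7 cells (DMEM, 10% FBS, 37 °C, 5% CO2) plated at 2×10^5 cells/mL and left overnight. Compounds (0.1, 1, 10 µM) or NS-398 given for 1 h, then LPS 10 ng/mL for 24 h. Culture medium assayed by ELISA: competitive colorimetric for PGE2/TNF-α, mouse DuoSet for TNF-α/IL-6. IC50 is the concentration lowering the mediator to 50%.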

[5] = test system: RAW264.7; test: Antiinflammatory activity against mouse RAW264.7 cells assessed as reduction in LPS-induced NO level incubated for 1 hr followed by LPS stimulation and measured after 24 hrs by Griess reagent based assay; type: functional, cell-based; how it was run: as §1
[6] = test system: RAW264.7; test: Antiinflammatory activity against mouse RAW264.7 cells assessed as reduction in LPS-induced PGE2 level incubated for 1 hr followed by LPS stimulation and measured after 24 hrs by ELISA; type: functional, cell-based; how it was run: as §3
[7] = test system: RAW264.7; test: Antiinflammatory activity against mouse RAW264.7 cells assessed as reduction in LPS-induced IL-6 level incubated for 1 hr followed by LPS stimulation and measured after 24 hrs by ELISA; type: functional, cell-based; how it was run: as §3
[8] = test system: RAW264.7; test: Antiinflammatory activity against mouse RAW264.7 cells assessed as reduction in LPS-induced TNF-alpha level at 10 uM incubated for 1 hr followed by LPS stimulation and measured after 24 hrs by ELISA relative to control; type: functional; conditions: time 25 hrs; how it was run: as §3
[9] = test system: RAW264.7; test: Antiinflammatory activity against mouse RAW264.7 cells assessed as reduction in LPS-induced TNF-alpha level at 0.1 to 1 uM incubated for 1 hr followed by LPS stimulation and measured after 24 hrs by ELISA; type: functional, cell-based; conditions: dose 0.1-1 µM, time 25.0 hrs; how it was run: as §3
[10] = test system: RAW264.7; test: Antiinflammatory activity against mouse RAW264.7 cells assessed as reduction in LPS-induced PGE2 production at 10 uM incubated for 1 hr followed by LPS stimulation and measured after 24 hrs by ELISA (reference value: 33.64 ng/ml); type: functional; how it was run: as §3
[11] = test system: RAW264.7; test: Antiinflammatory activity against mouse RAW264.7 cells assessed as reduction in LPS-induced PGE2 production at 0.1 to 1 uM incubated for 1 hr followed by LPS stimulation and measured after 24 hrs by ELISA; type: functional, cell-based; conditions: dose 0.1-1 µM, time 25.0 hrs; how it was run: as §3
[12] = Effect on NO production in non-stimulated mouse RAW264.7 cells at 10 uM after 24 hrs by Griess reagent based assay; conditions: raw264.7, 24 h
[13] = test system: RAW264.7; test: Cytotoxicity against mouse RAW264.7 cells assessed as reduction in cell viability at 6 uM incubated for 24 hrs by MTT assay; type: cell-based; conditions: raw264.7, 24 h; how it was run: as §2
[14] = Cytotoxicity against non-stimulated mouse RAW264.7 cells upto 10 uM after 24 hrs by MTT assay; conditions: raw264.7, 24 h
[15] = test system: RAW264.7; test: Antiinflammatory activity against mouse RAW264.7 cells assessed as reduction in LPS-induced PGE2 production at […] incubated for 1 hr followed by LPS stimulation and measured after 24 hrs by ELISA (reference value: 33.64 ng/ml); type: functional; conditions: time 25 hrs

SMILES: CC(=O)Nc1ccc(Oc2ccc(/C=C3\SC(=O)N(c4ccc(OCCCCCN5CCN(C)CC5)cc4)C3=O)cc2)cc1
IC50 [1]: 1710 nM

SMILES: CC(=N)NCCCC[C@H](N)C(=O)O
Activity [2]: Active

SMILES: Cc1ccc(Oc2ccc(/C=C3\SC(=O)N(c4ccc(OCCCCCN5CCN(C)CC5)cc4)C3=O)cc2)cc1
IC50 [1]: 870 nM

SMILES: CN1CCN(CCCCCOc2ccc(N3C(=O)S/C(=C\c4ccc(Oc5ccc(N)cc5)cc4)C3=O)cc2)CC1
IC50 [1]: 2610 nM

SMILES: COc1ccc(Oc2ccc(/C=C3\SC(=O)N(c4ccc(OCCCCCN5CCN(C)CC5)cc4)C3=O)cc2)cc1
IC50 [1]: 700 nM

SMILES: CN1CCN(CCCCCOc2ccc(N3C(=O)S/C(=C\c4ccc(Oc5ccc(Br)cc5)cc4)C3=O)cc2)CC1
IC50 [1]: 430 nM

SMILES: CS(=O)(=O)Nc1ccc([N+](=O)[O-])cc1OC1CCCCC1 [NS-398]
Activity [15]: 12.02 ng/mL

Now from value to compound, other results behind:

IC50 [1]: 8070 nM
SMILES: CN1CCN(CCCCCOc2cccc(N3C(=O)S/C(=C\c4ccc(Oc5ccc(N)cc5)cc4)C3=O)c2)CC1

IC50 [1]: 600 nM
SMILES: CN1CCN(CCCCCOc2ccc(N3C(=O)S/C(=C\c4ccc(Oc5ccc(F)cc5)cc4)C3=O)cc2)CC1

IC50 [1]: 2670 nM
SMILES: CN1CCN(CCCCCOc2cccc(N3C(=O)S/C(=C\c4ccc(Oc5ccc(Br)cc5)cc4)C3=O)c2)CC1

IC50 [1]: 6060 nM | IC50 [4]: 7870 nM | IC50 [5]: > 10000 nM | IC50 [6]: > 10000 nM | IC50 [7]: > 10000 nM
SMILES: CN1CCN(CCCCCOc2cccc(N3C(=O)S/C(=C\c4ccc(Oc5ccc(F)cc5)cc4)C3=O)c2)CC1
IC80 [3]: 4430 nM | inhibition at 10 µM [8]: 71% | inhibition [9]: inactive | Activity ([10]; time 25.0 hrs): inactive | Activity [11]: inactive | Activity [12]: Non-Toxic | Activity [13]: Non-Toxic | Activity [14]: Non-Toxic

IC50 [1]: 2430 nM
SMILES: COc1ccc(Oc2ccc(/C=C3\SC(=O)N(c4cccc(OCCCCCN5CCN(C)CC5)c4)C3=O)cc2)cc1

IC50 [1]: 2730 nM
SMILES: Cc1ccc(Oc2ccc(/C=C3\SC(=O)N(c4cccc(OCCCCCN5CCN(C)CC5)c4)C3=O)cc2)cc1

IC50 [1]: 670 nM
SMILES: CN1CCN(CCCOc2ccc(N3C(=O)S/C(=C\c4ccc(Oc5ccc(F)cc5)cc4)C3=O)cc2)CC1

IC50 [1]: 2610 nM | IC50 [4]: > 10000 nM | IC50 [5]: > 10000 nM | IC50 [6]: 8520 nM | IC50 [7]: > 10000 nM
SMILES: CN1CCN(CCCCCOc2cccc(N3C(=O)S/C(=C\c4ccc(Oc5ccc(Cl)cc5)cc4)C3=O)c2)CC1
IC80 [3]: > 10000 nM | inhibition at 10 µM [8]: 44% | Activity ([10]; time 25 hrs): 13.87 ng/mL | Activity [11]: inactive | Activity [12]: Non-Toxic | Activity [13]: Non-Toxic | Activity [14]: Non-Toxic

IC50 [1]: 840 nM
SMILES: CN1CCN(CCCCCOc2cccc(N3C(=O)S/C(=C\c4ccc(Oc5ccc(C#N)cc5)cc4)C3=O)c2)CC1

IC50 [1]: 700 nM
SMILES: CN1CCN(CCCCCOc2ccc(N3C(=O)S/C(=C\c4ccc(Oc5ccc(Cl)cc5)cc4)C3=O)cc2)CC1

Source: ChEMBL document CHEMBL4680142, “Thiazolidine-2,4-dione-based irreversible allosteric IKK-β kinase inhibitors: Optimization into in vivo active anti-inflammatory agents” (Eur J Med Chem, 2020)
